# S100A4 MyoIIA: inhibitors of S100A4-myosin IIA peptide binding, primary screen, biochemical, fluorescence polarization, TAMRA-MyoIIA peptide; Protein S100-A4 (Homo sapiens), P26447; inhibition, % at 10.7 µM; 360,000 compounds, 0.14% hits; AID 652163, 2013;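 active = mean inhibition of at least 70% across replicates, with every replicate also reaching that level; inconclusive = mean inhibition reaches 70% but some replicates fall short; inactive = mean inhibition below 70%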
# Target sequence (P26447 whole entry, looked up): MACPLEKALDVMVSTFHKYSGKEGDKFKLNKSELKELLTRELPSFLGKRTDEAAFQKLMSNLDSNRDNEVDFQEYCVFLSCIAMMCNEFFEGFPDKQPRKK
#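 Material: human S100A4 monomer with TAMRA-labelled myosin IIA peptide; buffer or medium: HEPES pH 7.2 with CaCl2, KCl, NaCl, DTT, Triton; compound dosing: one concentration per compound; schedule: 5 min incubation before reading; benchmarks: neutral control DMSO, positive control TFP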
# MLL AF4-AF9 inh: inhibitors of AF4 peptide binding to AF9, primary screen, biochemical, AlphaScreen, biotin-AF4 peptide, FLAG-AF9, single point. Protein AF-9 (Homo sapiens), P42568. 350,000 compounds, 0.47% hits. inhibition, % at 10 µM;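 active = every replicate reaching a set inhibition limit, whatever the replicate mean, cut at about 25% in these data; inconclusive = mean inhibition reaches that limit but some replicates miss it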;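 also: 0% = plate neutral control median and 100% = total signal loss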
# ERAP1 HTS inh: human ERAP1 aminopeptidase inhibitors, primary screen, biochemical, single point, plate reader; Endoplasmic reticulum aminopeptidase 1 (Homo sapiens), Q9NZ08; recombinant ERAP1, Leu-AMC fluorescence, 60 min; inhibition, % at 10.7 µM; 340,000 compounds, 0.15% hits; AID 652197, 2013;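 active = mean replicate inhibition of at least 30%, or all replicates individually reaching that 30% level; inactive = mean below 30% and not every replicate reaching it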;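 also: 0% = neutral control wells and 100% = L-leucinethiol positive control wells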
# GSIS activator: GLuc luminescence reporter in INS-1E cells, primary screen for activators of glucose-dependent secretion of insulin. INS-1E GLuc reporter insulin secretion, 2-3 h. activation, % at 16.6 µM. 370,000 compounds, 0.61% hits;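 active = lowest replicate activation of at least 40%, so every replicate reaches that level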;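 also: 0% = median of neutral control wells and 100% = median of IBMX positive control wells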
# RAD52 inh: RAD52 DNA annealing inhibitors, primary screen, biochemical, FRET, single point, set 2; DNA repair protein RAD52 homolog (Homo sapiens), P43351; recombinant RAD52 DNA annealing, FRET fluorescence; inhibition, % at 18.7 µM; 360,000 compounds, 0.46% hits; AID 651710, 2012;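 active = every replicate showing at least 50% inhibition; inconclusive = mean inhibition at least 50% but not in every replicate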
# Target sequence (P43351 whole entry, looked up): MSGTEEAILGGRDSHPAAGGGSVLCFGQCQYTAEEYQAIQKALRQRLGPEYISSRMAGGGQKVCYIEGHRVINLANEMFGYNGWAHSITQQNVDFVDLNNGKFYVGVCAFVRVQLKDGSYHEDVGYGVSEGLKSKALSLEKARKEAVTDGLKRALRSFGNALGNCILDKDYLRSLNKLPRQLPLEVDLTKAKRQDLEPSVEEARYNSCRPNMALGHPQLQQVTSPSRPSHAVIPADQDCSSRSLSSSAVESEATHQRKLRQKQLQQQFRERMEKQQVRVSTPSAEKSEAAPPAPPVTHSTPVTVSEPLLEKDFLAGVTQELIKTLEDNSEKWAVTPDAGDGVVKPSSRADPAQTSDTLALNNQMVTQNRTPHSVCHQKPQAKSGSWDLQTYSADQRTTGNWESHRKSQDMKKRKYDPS
# An asterisk follows results filed as active; ? = inconclusive; . = no result given; ! = repeats disagree. Compounds with a hit are over-represented: about 1.5% of the library has one in this group of screens.
SMILES,S100A4 MyoIIA,MLL AF4-AF9 inh,ERAP1 HTS inh,GSIS activator,RAD52 inh
CCc1ccc(/C=C2\SC(=S)N(CCCC(=O)N3CCN(C)CC3)C2=O)cc1,-6,33*,8,-15,-57
C[C@H](NC(=O)c1[nH]cnc1C(=O)Nc1ccccc1)C(=O)OC(C)(C)C,1,47*,.,9,-16
CCOc1ccc(S(=O)(=O)N2CCOCC2)cc1NC(=O)C1=COCCO1,-1,-3,0,41*,4
CC(C)CC#Cc1ccc([C@H]2[C@H]3CN(C(=O)NC(C)C)CC(=O)N3[C@H]2CO)cc1,.,.,.,-11,.
CC(=O)N1[C@@H]2c3ccc(-c4ccccc4)c(=O)n3C[C@H]1[C@H](CO)[C@H]2C(=O)N1CCCCC1,-4,0,1,1,63*
O=[N+]([O-])c1ccc(C=NN2CCCCCC2)cc1,-2,35*,0,.,-9
COCC(=O)N1[C@@H]2c3ccc(/C=C/c4ccccc4)c(=O)n3C[C@H]1[C@H](CO)[C@H]2C(=O)N1CCOCC1,10,2,108*,4,-7
O=C(O)c1ccccc1OCc1ccccc1Br,1,-3,-17,-2,-17
C[N+]1(CC(O)c2ccccc2)CCCCCC1 (stereo not given),4,0,43*,8,-21
Cc1ccc2nc(Cl)nc(-c3ccccc3)c2c1,-1,1,-3,51*,-2
C[C@H]1CN([C@@H](C)CO)C(=O)c2cc(C3=CCCCC3)cnc2O[C@@H]1CN(C)C(=O)Cc1ccncc1,.,.,.,-3,.
O=C(Nc1ccc(Cl)cc1)N[C@H]1CC[C@@H](CCn2cc(Cc3ccccc3)nn2)O[C@H]1CO,-2,1,-6,0,-3
CSc1nsc(SCC(=O)Nc2ccc(Cl)c(C(=O)O)c2)n1,-7,-2,-23,9,-13
Fc1ccccc1-c1csc(-c2cccnc2)n1,2,1,-3,9,0
CO[C@H]1CN(C)C(=O)c2cc(NC(C)=O)ccc2OC[C@H](C)N(Cc2ccccn2)C[C@H]1C,141*,3,0,2,-1
COc1ccc(-c2ccc3c(c2)[C@H]2[C@H](CCN2C(=O)C2CC2)[C@@H](CO)N3C)cc1,-2,?,2,-15,13
C[C@@H]1CC2=C(C(=O)OC(C)(C)O2)[C@H](c2ccc(Cl)cc2)O1,-1,0,1,52*,3
CC(C)(O)C#Cc1ccc([C@H]2[C@H](CO)N3CCCCN(C(=O)c4ccc(F)cc4)C[C@@H]23)cc1,104*,1,1,2,-10
COc1ccc(NC(=O)N2CCCCN3[C@@H](CO)[C@H](c4ccc(-c5ccccc5C)cc4)[C@@H]3C2)cc1,.,.,.,-24,.
COc1ccc(C(=O)N2CCCCCCC2)cc1OC1CCN(C(C)C)CC1,5,-4,-2,8,-9
CCCc1cc2c(OC)ccc(O)c2c(=O)n1C,-1,-5,-1,53*,-15
CO[C@H]1CN(C)C(=O)c2cc(NC(=O)Nc3ccc(Cl)c(Cl)c3)ccc2OC[C@H](C)NC[C@H]1C,.,.,.,14,54*
COc1ccc2c3c([nH]c2c1)[C@H](CO)N(C(=O)C1CCOCC1)CC31CN(C)C1,.,.,.,14,.
CC(=O)Nc1nc(=O)c2ccccc2s1,1,-37,33*,2,-18
COC(=O)C1=C(C)N(Cc2ccccc2C(F)(F)F)C(=NCc2ccc3c(c2)OCO3)NC1c1cccc(F)c1 (stereo not given),3,.,1,49*,-20
SMILES,S100A4 MyoIIA,MLL AF4-AF9 inh,ERAP1 HTS inh,GSIS activator,RAD52 inh
O=C(O)c1ccc(/C=N/n2c(C3CCCCC3)n[nH]c2=S)cc1,-5,-15,10,63*,-1
O=C(CCSCCc1ccccn1)Nc1c(F)cc(F)cc1Br,.,.,.,12,.
COCC(=O)Nc1ccc2c(c1)OC[C@H](C)N(C(=O)NC(C)C)C[C@H](C)[C@@H](OC)CN(C)C2=O,-20,-2,1,3,-4
Cc1cc(C)cc(Cn2c3ccc(NC(=S)NCc4ccccc4F)cc3c(=O)n2C)c1,22,-2,2,56*,-33
CCCCCCN1C[C@H](n2cc(COC(=O)c3ccccc3)nn2)[C@@H](O)C[C@@H]1c1ccc(C)cc1,-7,-4,.,163*,-9
CCCCCCc1cc2cc(C(=O)Nc3ccc(OC)cc3)c(=O)oc2cc1O,-3,1,-3,16,-11
COC(=O)c1cc(=O)n(-c2ccc(F)cc2)c(=Nc2ccc(F)cc2)s1,2,27*,7,21,-13
COc1ccc(S(=O)(=O)Nc2ccc3c(c2)C(=O)N([C@H](C)CO)C[C@@H](C)[C@@H](CN(C)C(=O)Nc2cccc4ccccc24)OCCCC[C@@H](C)O3)cc1,.,.,.,0,.
Cc1ccc(SC(C)C(=O)NC(N)=O)c(C)c1 (stereo not given),-1,-2,1,41*,-8
CCN(CC)C(=O)c1ccc(/C=C/c2c[nH]c3ccccc23)[n+](C)c1,.,.,.,-14,.
O=S(=O)(Cc1ccccc1)N1CC2(C1)[C@@H](c1ccccc1)[C@H](CO)N2CC1CC1,.,.,.,13,.
COc1ccc2c3c(n(C)c2c1)[C@@H](CO)N(C(=O)NC1CCCC1)CC31CN(C)C1,.,.,.,4,.
CC(C)CCOP(=O)(c1ccccc1)c1ccccc1,.,.,.,64*,.
CSc1nsc(SCC(=O)Nc2ccc(O)c(C(=O)O)c2)n1,-4,-5,-6,40*,-14
CCOc1ncccc1C(=O)OCC(=O)NCCCc1ccccc1,-2,-3,-3,54*,-2
CCCNC(=O)N(C)C[C@H]1Oc2ncc(C3=CCCCC3)cc2C(=O)N([C@H](C)CO)C[C@H]1C,-2,-18,3,19,-3
CCc1ccc2c(c1)Sc1ccccc1CC2N1CCN(C)CC1 (stereo not given),2,12,.,19,43
N#Cc1c(-c2cccc(Br)c2)cc(-c2cccnc2)nc1N,.,.,.,90*,.
